# Source: ChEMBL document CHEMBL3244175, “Experimental antiulcer drugs. 2. 2-Substituted 2,4,5,6-tetrahydro-1,3,4,6,6-pentamethylcyclopenta[c]pyrrole-4-carboxamides” (1977)
# Active and inactive are the calls of the source. The calls are words filed in the database; no cut-off is given here.
# Tests used:
# Rattus norvegicus [1] = assay: Antisecretory activity in 5-hrs pyloric ligated rat assessed as pH of gastric contents at 100 mg/kg, po administered 2 hrs prior to pyloric ligation measured after 1 hr (reference value: 1.1 no-unit); format: functional, Stomach
# Rattus norvegicus [2] = assay: Antisecretory activity in 5-hrs pyloric ligated rat assessed as inhibition of total acid output at 100 mg/kg, po administered 2 hrs prior to pyloric ligation (reference value: 0%); format: functional
# Summary of the method: (§1)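 Rats given a single po dose (12.5–100 mg/kg) 2 h before a 5-h pyloric ligation. Gastric secretion was assayed for pH, volume (mL/100 g) and total acid output ([…]), with % inhibition relative to controls. Groups had 5–15 rats, with 39 controls. Values are means ± SE from several experiments, and significance versus control was taken at p < 0.05 or 0.01.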
# Canis familiaris [3] = assay: Antisecretory activity in histamine-stimulated dog assessed as inhibition of total acid output at 1.6 mg/kg, po administered 18 and 2 hrs prior to histamine challenge (reference value: 0%); format: functional; conditions: Canis lupus familiaris
# Rattus norvegicus [4] = assay: Antisecretory activity in po dosed 5-hrs pyloric ligated rat assessed as increase in pH of gastric secretions administered 2 hrs prior to pyloric ligation measured after 1 hr; format: functional, organism-based; conditions: Stomach; summary of the method: as §1
# Canis familiaris [5] = assay: Antisecretory activity in po dosed histamine-stimulated dog assessed as decrease in total acidity of gastric secretions administered 18 and 2 hrs prior to histamine challenge; format: functional, organism-based; conditions: Canis lupus familiaris; Stomach
# Canis familiaris [6] = assay: Antisecretory activity in histamine-stimulated dog assessed as pH of gastric contents at 3.1 mg/kg, po administered 18 and 2 hrs prior to histamine challenge (reference value: 1 no-unit); format: functional, Canis lupus familiaris, Stomach
# Mus musculus = species: Mus musculus; assay: Anticholinergic activity in mouse assessed as induction of mydriasis; format: functional, organism-based
# Rattus norvegicus [7] = assay: Antisecretory activity in 5-hrs pyloric ligated rat assessed as volume of gastric secretion at 50 mg/kg, po administered 2 hrs prior to pyloric ligation measured per 100 gm of tissue (reference value: 4.05 +/- 0.21 ml); format: functional, Stomach; summary of the method: as §1
# Rattus norvegicus [8] = assay: Antisecretory activity in 5-hrs pyloric ligated rat assessed as pH of gastric contents at 25 mg/kg, po administered 2 hrs prior to pyloric ligation measured after 1 hr (reference value: 1.07 +/- 0.01 no-unit); format: functional, Stomach; summary of the method: as §1
# Canis familiaris [9] = assay: Antisecretory activity in po dosed histamine-stimulated dog assessed as decrease in volume of gastric secretions administered 18 and 2 hrs prior to histamine challenge; format: functional, organism-based; conditions: Canis lupus familiaris; Stomach
# Rattus norvegicus [10] = assay: Antisecretory activity in 5-hrs pyloric ligated rat assessed as inhibition of total acid output at 50 mg/kg, po administered 2 hrs prior to pyloric ligation (reference value: 0%); format: functional; summary of the method: as §1
# Rattus norvegicus [11] = assay: Antisecretory activity in 5-hrs pyloric ligated rat assessed as volume of gastric secretion at 100 mg/kg, po administered 2 hrs prior to pyloric ligation measured per 100 gm of tissue (reference value: 4.05 +/- 0.21 ml); format: functional, Stomach; summary of the method: as §1
# Canis familiaris [12] = assay: Antisecretory activity in histamine-stimulated dog assessed as pH of gastric contents at 12.5 mg/kg, po administered 18 and 2 hrs prior to histamine challenge (reference value: 1 no-unit); format: functional, Canis lupus familiaris, Stomach
# Canis familiaris [13] = assay: Antisecretory activity in histamine-stimulated dog assessed as volume of gastric secretion at 25 mg/kg, po administered 18 and 2 hrs prior to histamine challenge measured per 15 mins (reference value: 14.7 ml); format: functional, Canis lupus familiaris, Stomach
# Rattus norvegicus [14] = assay: Antisecretory activity in po dosed 5-hrs pyloric ligated rat assessed as decrease in volume of gastric secretions administered 2 hrs prior to pyloric ligation; format: functional, organism-based; conditions: Stomach; summary of the method: as §1
# Canis familiaris [15] = assay: Antisecretory activity in histamine-stimulated dog assessed as volume of gastric secretion at 12.5 mg/kg, po administered 18 and 2 hrs prior to histamine challenge measured per 15 mins (reference value: 14.7 ml); format: functional, Canis lupus familiaris, Stomach
# Rattus norvegicus [16] = assay: Antisecretory activity in 5-hrs pyloric ligated rat assessed as pH of gastric contents at 100 mg/kg, po administered 2 hrs prior to pyloric ligation measured after 1 hr (reference value: 1.07 to 1.1 no-unit); format: functional, Stomach
# Canis familiaris [17] = assay: Antisecretory activity in histamine-stimulated dog assessed as pH of gastric contents at 25 mg/kg, po administered 18 and 2 hrs prior to histamine challenge (reference value: 1 no-unit); format: functional, Canis lupus familiaris, Stomach
# [18] = molecular target: Histamine H2 receptor (Cavia porcellus) (UniProt P47747); assay: Inhibition of histamine H2 receptor in guinea pig atria assessed as inhibition of histamine response
# Sequence of Histamine H2 receptor (Cavia porcellus) (P47747 whole entry): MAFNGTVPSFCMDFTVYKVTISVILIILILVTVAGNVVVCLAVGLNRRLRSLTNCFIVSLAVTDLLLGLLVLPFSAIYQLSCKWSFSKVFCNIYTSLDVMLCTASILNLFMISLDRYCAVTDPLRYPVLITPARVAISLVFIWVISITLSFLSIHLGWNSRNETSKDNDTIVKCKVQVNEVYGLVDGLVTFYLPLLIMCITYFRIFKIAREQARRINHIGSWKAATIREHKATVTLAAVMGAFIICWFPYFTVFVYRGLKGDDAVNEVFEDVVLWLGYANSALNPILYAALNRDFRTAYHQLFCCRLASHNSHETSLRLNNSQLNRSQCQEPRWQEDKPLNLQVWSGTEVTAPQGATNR
# Canis familiaris [19] = assay: Antisecretory activity in histamine-stimulated dog assessed as pH of gastric contents at 1.6 mg/kg, po administered 18 and 2 hrs prior to histamine challenge (reference value: 1 no-unit); format: functional, Canis lupus familiaris, Stomach
# Heart = assay: Anticholinergic activity in guinea pig auricle assessed as carbamylcholine-induced depression of heart rate after 5 mins; format: functional, tissue-based; conditions: Cavia porcellus
# Summary of the method: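 Isolated guinea pig auricles in Krebs-Henseleit solution at 35 °C. Compound dissolved in Me2SO-H2O, added to the bath, and left on the tissue for 5 min. Read-out was the dose-related carbamylcholine-induced fall in spontaneous heart rate.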
# Canis familiaris [20] = assay: Antisecretory activity in histamine-stimulated dog assessed as inhibition of total acid output at 12.5 mg/kg, po administered 18 and 2 hrs prior to histamine challenge (reference value: 0%); format: functional; conditions: Canis lupus familiaris
# Canis familiaris [21] = assay: Antisecretory activity in histamine-stimulated dog assessed as volume of gastric secretion at 6.2 mg/kg, po administered 18 and 2 hrs prior to histamine challenge measured per 15 mins (reference value: 14.7 ml); format: functional, Canis lupus familiaris, Stomach
# Rattus norvegicus [22] = assay: Antisecretory activity in 5-hrs pyloric ligated rat assessed as pH of gastric contents at 12.5 mg/kg, po administered 2 hrs prior to pyloric ligation measured after 1 hr (reference value: 1.07 +/- 0.01 no-unit); format: functional, Stomach; summary of the method: as §1
# Canis familiaris [23] = assay: Antisecretory activity in histamine-stimulated dog assessed as inhibition of total acid output at 6.2 mg/kg, po administered 18 and 2 hrs prior to histamine challenge (reference value: 0%); format: functional; conditions: Canis lupus familiaris
# Rattus norvegicus [24] = assay: Antisecretory activity in po dosed 5-hrs pyloric ligated rat assessed as decrease in total acidity of gastric secretions administered 2 hrs prior to pyloric ligation; format: functional, organism-based; conditions: Stomach; summary of the method: as §1
# Rattus norvegicus [25] = assay: Antisecretory activity in 5-hrs pyloric ligated rat assessed as volume of gastric secretion at 12.5 mg/kg, po administered 2 hrs prior to pyloric ligation measured per 100 gm of tissue (reference value: 4.05 +/- 0.21 ml); format: functional, Stomach; summary of the method: as §1
# Canis familiaris [26] = assay: Antisecretory activity in histamine-stimulated dog assessed as volume of gastric secretion at 3.1 mg/kg, po administered 18 and 2 hrs prior to histamine challenge measured per 15 mins (reference value: 14.7 ml); format: functional, Canis lupus familiaris, Stomach
# Canis familiaris [27] = assay: Antisecretory activity in histamine-stimulated dog assessed as pH of gastric contents at 6.2 mg/kg, po administered 18 and 2 hrs prior to histamine challenge (reference value: 1 no-unit); format: functional, Canis lupus familiaris, Stomach
# Canis familiaris [28] = assay: Antisecretory activity in histamine-stimulated dog assessed as inhibition of total acid output at 3.1 mg/kg, po administered 18 and 2 hrs prior to histamine challenge (reference value: 0%); format: functional; conditions: Canis lupus familiaris
# Rattus norvegicus [29] = assay: Antisecretory activity in 5-hrs pyloric ligated rat assessed as inhibition of total acid output at 12.5 mg/kg, po administered 2 hrs prior to pyloric ligation (reference value: 0%); format: functional; summary of the method: as §1
# Rattus norvegicus [30] = assay: Antisecretory activity in 5-hrs pyloric ligated rat assessed as pH of gastric contents at 50 mg/kg, po administered 2 hrs prior to pyloric ligation measured after 1 hr (reference value: 1.07 +/- 0.01 no-unit); format: functional, Stomach; summary of the method: as §1
# Canis familiaris [31] = assay: Antisecretory activity in histamine-stimulated dog assessed as inhibition of total acid output at 25 mg/kg, po administered 18 and 2 hrs prior to histamine challenge (reference value: 0%); format: functional; conditions: Canis lupus familiaris
# Canis familiaris [32] = assay: Antisecretory activity in po dosed histamine-stimulated dog assessed as increase in pH of gastric secretions administered 18 and 2 hrs prior to histamine challenge; format: functional, organism-based; conditions: Canis lupus familiaris; Stomach
# Trachea = assay: Anticholinergic activity in guinea pig trachea assessed as carbamylcholine-induced constriction at 10 uM; format: functional, tissue-based; conditions: Cavia porcellus
# Summary of the method: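 Guinea pig trachea set up in the same bath system as the auricle preparation. Compound in Me2SO-H2O was added to the bath at 10^-5 M. Read-out was the dose-related response to carbamylcholine.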
# Rattus norvegicus [33] = assay: Antisecretory activity in 5-hrs pyloric ligated rat assessed as inhibition of total acid output at 25 mg/kg, po administered 2 hrs prior to pyloric ligation (reference value: 0%); format: functional; summary of the method: as §1
# Canis familiaris [34] = assay: Antisecretory activity in histamine-stimulated dog assessed as volume of gastric secretion at 1.6 mg/kg, po administered 18 and 2 hrs prior to histamine challenge measured per 15 mins (reference value: 14.7 ml); format: functional, Canis lupus familiaris, Stomach
# Rattus norvegicus [35] = assay: Antisecretory activity in 5-hrs pyloric ligated rat assessed as volume of gastric secretion at 25 mg/kg, po administered 2 hrs prior to pyloric ligation measured per 100 gm of tissue (reference value: 4.05 +/- 0.21 ml); format: functional, Stomach; summary of the method: as §1
smiles,measurement,setting,value
Cc1ccc(-n2c(C)c3c(c2C)C(C)(C(N)=O)CC3(C)C)cc1 (stereo unspecified),pH,Rattus norvegicus [1],1.1
Cc1c2c(c(C)n1C1CCCC1)C(C)(C(N)=O)CC2(C)C (stereo unspecified),pH,Rattus norvegicus [1],1.3
Cc1c2c(c(C)n1-c1ccc(F)cc1)C(C)(C(N)=O)CC2(C)C (stereo unspecified),pH,Rattus norvegicus [1],1.4
Cc1ccccc1-n1c(C)c2c(c1C)C(C)(C(N)=O)CC2(C)C (stereo unspecified),pH,Rattus norvegicus [1],1
CCn1c(C)c2c(c1C)C(C)(C(N)=O)CC2(C)C (stereo unspecified),pH,Rattus norvegicus [1],4.8
Cc1c2c(c(C)n1Cc1ccccc1)C(C)(C(N)=O)CC2(C)C (stereo unspecified),pH,Rattus norvegicus [1],1
Cc1[nH]c(C)c2c1C(C)(C)CC2(C)C(N)=O (stereo unspecified),pH,Rattus norvegicus [1],1.4
Cc1c2c(c(C)n1-c1cccc(Cl)c1)C(C)(C(N)=O)CC2(C)C (stereo unspecified),pH,Rattus norvegicus [1],1.1
Cc1c2c(c(C)n1C(C)C)C(C)(C(N)=O)CC2(C)C (stereo unspecified),pH,Rattus norvegicus [1],1.8
CCCCn1c(C)c2c(c1C)C(C)(C(N)=O)CC2(C)C (stereo unspecified),pH,Rattus norvegicus [1],2.5
Cc1c2c(c(C)n1-c1ccccc1)C(C)(C(N)=O)CC2(C)C (stereo unspecified),inhibition in vivo at 100 mg/kg,Rattus norvegicus [2],100%
same,inhibition in vivo at 1.6 mg/kg,Canis familiaris [3],49%
same,Activity,Rattus norvegicus [4],Dose-dependent effect
same,inhibition,Canis familiaris [5],Dose-dependent effect
same,pH,Canis familiaris [6],1.8
same,Activity,Mus musculus,inactive
same,Activity,Rattus norvegicus [7],1.66 mL
same,pH,Rattus norvegicus [8],1.83
same,inhibition,Canis familiaris [9],Dose-dependent effect
same,inhibition in vivo at 50 mg/kg,Rattus norvegicus [10],75%
same,Activity,Rattus norvegicus [11],1.19 mL
same,pH,Canis familiaris [12],4.7
same,Activity,Canis familiaris [13],2.4 mL
same,inhibition,Rattus norvegicus [14],Dose-dependent effect
same,Activity,Canis familiaris [15],4.8 mL
same,pH,Rattus norvegicus [16],6.2
same,pH,Canis familiaris [17],6.7
same,inhibition,[18],Active
same,pH,Canis familiaris [19],1.2
same,Activity,Heart,inactive
same,inhibition in vivo at 12.5 mg/kg,Canis familiaris [20],88%
same,Activity,Canis familiaris [21],2 mL
same,pH,Rattus norvegicus [22],1.34
same,inhibition in vivo at 6.2 mg/kg,Canis familiaris [23],95%
same,inhibition,Rattus norvegicus [24],Dose-dependent effect
same,Activity,Rattus norvegicus [25],2.66 mL
same,Activity,Canis familiaris [26],3.8 mL
same,pH,Canis familiaris [27],3.9
same,inhibition in vivo at 3.1 mg/kg,Canis familiaris [28],84%
same,inhibition in vivo at 12.5 mg/kg,Rattus norvegicus [29],41%
same,pH,Rattus norvegicus [30],3.28
same,inhibition in vivo at 25 mg/kg,Canis familiaris [31],93%
same,Activity,Canis familiaris [32],Dose-dependent effect
same,Activity,Trachea,inactive
same,inhibition in vivo at 25 mg/kg,Rattus norvegicus [33],52%
same,Activity,Canis familiaris [34],11.9 mL
same,Activity,Rattus norvegicus [35],2.16 mL
Cc1cccc(-n2c(C)c3c(c2C)C(C)(C(N)=O)CC3(C)C)c1 (stereo unspecified),pH,Rattus norvegicus [1],1.2
Cc1c2c(c(C)n1C1CCC1)C(C)(C(N)=O)CC2(C)C (stereo unspecified),pH,Rattus norvegicus [1],2.2
Cc1c2c(c(C)n1-c1ccc(Cl)cc1)C(C)(C(N)=O)CC2(C)C (stereo unspecified),pH,Rattus norvegicus [1],1.2
Cc1c2c(c(C)n1C)C(C)(C(N)=O)CC2(C)C (stereo unspecified),pH,Rattus norvegicus [1],4.2
Cc1c2c(c(C)n1CC1CC1)C(C)(C(N)=O)CC2(C)C (stereo unspecified),pH,Rattus norvegicus [1],5.1
CCCn1c(C)c2c(c1C)C(C)(C(N)=O)CC2(C)C (stereo unspecified),pH,Rattus norvegicus [1],5.3
Cc1c2c(c(C)n1C1CC1)C(C)(C(N)=O)CC2(C)C (stereo unspecified),pH,Rattus norvegicus [1],3.7
CN/C(=N\CCSCc1nc[nH]c1C)NC#N [CIMETIDINE],pH,Rattus norvegicus [1],2.1
Cc1c2c(c(C)n1-c1ccccc1Cl)C(C)(C(N)=O)CC2(C)C (stereo unspecified),pH,Rattus norvegicus [1],1.1
